Bioassay records deposited in PubChem by several laboratories.
SENP1 inh: human SENP1 catalytic domain inhibitors, primary screen, biochemical, FRET, uHTS. hit rate 0.21% among 360,000. Sentrin-specific protease 1 (Homo sapiens), Q9P0U3. inhibition, % at 10 µM. AID 624204, 2012. recombinant SENP1 catalytic domain, CyPet-SUMO1-YPet FRET cleavage;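 active = inhibition at least 30% at 10 µM, raw YFP signal under a set limit, fluorescence ratio 0.5 to 1.5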;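 note: 0% = enzyme with DMSO and 100% = no enzyme wells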
Target sequence (Q9P0U3 419-644 limits assumed): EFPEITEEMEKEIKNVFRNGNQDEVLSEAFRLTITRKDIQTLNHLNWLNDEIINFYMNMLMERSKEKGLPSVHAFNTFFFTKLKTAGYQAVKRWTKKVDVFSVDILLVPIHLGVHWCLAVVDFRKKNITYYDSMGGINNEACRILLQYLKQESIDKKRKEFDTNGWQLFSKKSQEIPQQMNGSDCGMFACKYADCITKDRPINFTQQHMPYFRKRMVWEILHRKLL
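System: Recombinant human SENP1 catalytic domain, His6-tagged | Incubation: Enzyme reaction for 50 min at room temperature, dark | Medium: Tris pH 8 with BME, BSA, NP40 and catalase | Also added: 25 nM SUMO1 FRET substrate | Compound: 10 µM single point, 0.5% DMSO | Measured by: FRET fluorescence in CFP and YFP emission channels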
NadD inh: inhibitors of S. aureus NadD, primary screen, biochemical, colorimetric, uHTS. purified NadD enzyme, colorimetric absorbance read-out. inhibition, % at 20 µM. hit rate 0.78% among 360,000. Nicotinate-nucleotide adenylyltransferase NadD (Staphylococcus aureus N315); in the data active = inhibition above about 26%
GRK2 inh: compounds blocking aptamer binding on GRK2 – biochemical, human GRK2, bead flow cytometry, HTS, primary screen. AID 488847, 2010. Beta-adrenergic receptor kinase 1 (Homo sapiens), P25098. FAM-aptamer displacement from GRK2. inhibition of aptamer binding, % at 10 µM. hit rate 0.59% among 330,000;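 active = inhibition of aptamer binding above 40%, roughly 3 SD of noise, on plates passing a quality check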;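 note: median bead fluorescence of bound FAM aptamer so fluorescent compounds give negative values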
B2AR ag: beta2AR agonists driving receptor internalization, primary screen, cell-based, FAP fluorogen, flow cytometry; AID 504454, 2011; Beta-2 adrenergic receptor (Homo sapiens), P07550; hit rate 0.43% among 340,000; Am2.2-beta2AR cells; response, % (no concentration beside the values);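 active = response above a set limit, near 3 SD of response in nonfluorescent compounds, cut at about 42% in these data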
Target sequence (P07550 whole entry, looked up): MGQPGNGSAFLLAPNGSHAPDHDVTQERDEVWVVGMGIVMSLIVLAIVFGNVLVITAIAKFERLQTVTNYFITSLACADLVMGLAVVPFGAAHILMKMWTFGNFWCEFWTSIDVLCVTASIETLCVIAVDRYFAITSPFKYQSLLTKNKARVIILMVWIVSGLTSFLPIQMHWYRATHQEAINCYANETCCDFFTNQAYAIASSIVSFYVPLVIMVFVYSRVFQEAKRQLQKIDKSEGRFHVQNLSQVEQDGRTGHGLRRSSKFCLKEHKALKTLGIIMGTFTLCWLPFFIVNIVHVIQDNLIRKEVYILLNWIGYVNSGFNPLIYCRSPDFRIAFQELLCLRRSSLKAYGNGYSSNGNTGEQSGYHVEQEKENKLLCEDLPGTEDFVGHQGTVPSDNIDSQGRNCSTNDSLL
ABHD5-PLIN5 inh: ABHD5-PLIN5 interaction inhibitors, primary screen, cell lysate, split luciferase complementation, luminescence. Perilipin-5 (Homo sapiens) + 1-acylglycerol-3-phosphate O-acyltransferase ABHD5 (Homo …. Split G. princeps luciferase complementation, 4 h. inhibition, % at 4 µM. hit rate 0.78% among 360,000. AID 602281, 2012;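 active = inhibition above the mean inhibition across every tested compound plus 3 SD, cut at about 22% in these data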;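 note: 0% = DMSO only wells and the 100% control is not disclosed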
Beta2AR ag CP1: beta2AR agonists via receptor internalization, confirmation, cell-based, FAP fluorogen, flow cytometry, single point, cherry pick 1; Am2.2-beta2AR cells, FAP surface receptor; hits give low values; percent response (surface receptor), % at 10 µM; hit rate 25% among 1,100; shares compounds with B2AR ag;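 active = surface receptor percent response at or below 58%, roughly 3 SD from nonfluorescent compounds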
B2AR FAP counter: fluorescence artifact in beta-2AR agonist FAP counterscreen. shares compounds with B2AR ag. Am2.2 cells, FAP fluorogen flow cytometry; hits give low values. calls only at 10 µM. 1,100 tested, under 10 active. AID 588765;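 active = percent response below a set limit in fluorescence channel 1 and below 50% in channel 8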
* marks the source's active call; other numbers are inactive results; i = inactive; nt = no result given. The list is not random: actives were taken first. Their share in the collection is about 2.5%.

SMILES	SENP1 inh	NadD inh	GRK2 inh	B2AR ag	ABHD5-PLIN5 inh	Beta2AR ag CP1	B2AR FAP counter
CC(Sc1nc(-c2ccccc2)cc(C(F)(F)F)n1)C(=O)O (stereo not drawn)	1	0	6	6	-10	nt	nt
O=C(Nc1ncc2c(n1)CC(c1cccc(Cl)c1)CC2=O)c1ccco1 (stereo not drawn)	-1	3	13	43*	7	75	i
OC(CNCc1cccc(Cl)c1)c1ccccc1 (stereo not drawn)	1	-4	0	-8	1	115	i
Cc1ccc(S(=O)(=O)N(C)c2ccc(OCC(=O)NCC3(N(C)C)CCCCC3)cc2)cc1	1	-9	1	-7	9	nt	nt
CCOC(=O)[C@@H]1[C@H]2COc3cc(OC)ccc3[C@@H]2N2C(=O)N(c3cccc(Cl)c3)C(=O)[C@@]12C	2	-4	0	1	-2	nt	nt
Cc1cccc(-n2cnc3cc(C(=O)NCC4CCCO4)ccc32)c1 (stereo not drawn)	-1	-8	nt	nt	-7	nt	nt
Cc1ccc(CNC(=O)c2cccc3c2C(=O)c2ccc(N4CCCCC4)cc2S3(=O)=O)cc1	-31	28	2	-4	11	nt	nt
O=C(Nc1cccc(Oc2c(F)c(F)c(F)c(F)c2F)c1)N1C[C@@H]2C[C@@H](C1)c1cccc(=O)n1C2	-2	-2	0	-2	4	nt	nt
CN(CCCN1CCOCC1)Cc1cn(C)nc1-c1ccccc1F	-3	-3	2	1	0	130	i
COc1ncnc2c1oc1nc(C)c3c(c12)CC(C)(C)OC3	-2	-2	2	9	-1	79	i
N#Cc1cc(-c2ccccc2)nc(Oc2ccc(Cl)cc2)n1	0	-3	0	44*	0	50*	i
O=C(CNC(=S)N(Cc1ccccc1)Cc1cccnc1)NCCc1ccccc1	1	0	0	-5	-2	nt	nt
O=C(c1ccc(OC2CCN(Cc3ccccc3C(F)(F)F)CC2)cc1)N1CCCCC1	-3	0	1	1	1	104	i
CCCCN(C)CCNC(=O)c1cc(-c2cccnc2)nc2ccc(S(=O)(=O)N3CCC(C)CC3)cc12	1	5	0	46*	-2	98	i
COc1cccc(CNc2nc(-c3cccnc3)nc3ccccc23)c1	0	-6	0	-1	1	156	i
CC(Sc1nc(-c2ccccc2)cc(C(F)(F)F)n1)C(=O)N1CCOCC1 (stereo not drawn)	3	2	0	91*	3	14*	i
COc1ccc2nc(SCC(=O)NC3(C#N)CCCCC3)[nH]c2c1	1	2	1	10	-4	nt	nt
COCCn1c(SCC(=O)c2c(N)n(C3CC3)c(=O)[nH]c2=O)nnc1-c1cccc(C)c1	2	-2	2	-1	0	nt	nt
O=C(OCc1c(F)cccc1Cl)c1cnc2ccccc2n1	0	-8	0	46*	5	108	i
CN(CC(=O)N1CCN(c2ccccn2)CC1)S(=O)(=O)c1ccc(Cl)cc1	2	2	4	110*	-6	33*	i
CC(OC(=O)Cn1cnc2c1c(=O)n(C)c(=O)n2C)C(=O)NC1(C#N)CCCCC1 (stereo not drawn)	1	-6	nt	-6	-2	nt	nt
Cc1cc(C)cc(NC(=O)C(c2ccccc2)N2CCCC2)c1 (stereo not drawn)	1	3	0	2	-1	nt	nt
CCCc1nc2oc3c(NCC4CCCO4)ncnc3c2c2c1COC(C)(C)C2 (stereo not drawn)	-1	-1	0	-6	-5	nt	nt
O=C1CCN(Cc2nnnn2CC2CCCO2)c2ccccc2N1 (stereo not drawn)	-1	6	1	42*	-4	105	i
COc1ccccc1C(=O)NC(=O)COC(=O)Cc1ccc(F)cc1	0	4	2	58*	2	114	i
SMILES	SENP1 inh	NadD inh	GRK2 inh	B2AR ag	ABHD5-PLIN5 inh	Beta2AR ag CP1	B2AR FAP counter
CCCCCn1nnnc1-c1nc2cc(C)c(C)cc2[nH]c1=O	-25	6	nt	nt	1	nt	nt
CC(=O)c1c(-c2ccccc2)[nH]c2ccccc12	0	-1	0	-3	2	nt	nt
COc1ccc(C(CCNCc2ccc(N(C)C)cc2)c2ccccc2OC)cc1 (stereo not drawn)	1	-6	0	32	4	100	i
N#C/C(=C\c1ccc(OCc2ccccc2)cc1)C(=O)Nc1nc2c(s1)CCN(Cc1ccccc1)C2	-23	29	2	11	-5	nt	nt
Cc1c(Cl)cccc1N1C(=O)C(N2C(=O)c3cccc([N+](=O)[O-])c3C2=O)C1c1cccs1 (stereo not drawn)	-3	16	0	52*	-2	96	i
O=C(NC(=S)Nc1ccccc1N1CCCCC1)c1ccc(-c2cccc([N+](=O)[O-])c2)o1	5	18	0	0	1	nt	nt
O=C(Nc1ccccc1C(=O)O)c1cccc(N2C(=O)c3ccccc3C2=O)c1	-2	-8	7	-10	1	79	i
O=C1C(O)CC2c3ccccc3CC3(CCCC3)N12 (stereo not drawn)	-28	-1	3	7	-3	117	i
O=C(Nc1cccc(C(F)(F)F)c1)C1=CC=CN2CCS(=O)(=O)N=C12	2	-4	2	0	-5	nt	nt
CC(=O)Nc1ccc(S(=O)(=O)N2CCC(Oc3ccc(-n4cnnn4)cc3)CC2)cc1	4	-5	3	88*	1	12*	i
CCOc1cc(CNCc2ccccn2)cc(Cl)c1OC	3	-2	0	-3	8	nt	nt
O=C(NCC1CCCO1)NC1CCCCC1 (stereo not drawn)	3	1	2	4	-5	nt	nt
CC(C)CCN(CCC(C)C)C/C(O)=C(\C#N)c1nc(-c2ccccc2)cs1	-25	16	0	8	-7	nt	nt
Cc1ccc(F)cc1NCC(=O)Nc1ccc(Br)cc1	2	0	2	80*	-6	110	i
COc1ccc(C(CCNCc2ccccc2)c2ccc(F)cc2)cc1 (stereo not drawn)	1	0	0	16	8	85	i
CC(Sc1nnnn1C)C(=O)Nc1nc(-c2ccc(F)c(F)c2)cs1 (stereo not drawn)	-1	-4	0	1	1	nt	nt
COc1ccc(-n2ccnc(SCC(=O)NC3CCCCC3)c2=O)cc1	3	2	1	93*	-4	103	i
O=C1CCC(=O)N1c1nc2nc(-c3ccccc3)cc(=O)n2[nH]1	0	-6	3	43*	-5	120	i
